Data set [1] in a line: (§1) Plasma concentration in Lewis rat at 1 mg/kg, po at 24 hrs. Format: ADME, organism-based. Particulars: Lewis, plasma. The arrangement: dose 1 mg/kg, route oral. In short, it runs like this:
(§2)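 Female Lewis rats (N = 5/group) given one oral dose of 1 mg/kg (20% captisol, 1% HPMC, 1% pluronic F68, pH 2.1 with MSA); blood lymphocyte count and total plasma compound measured at 24 h; POC vs vehicle, ANOVA/Dunnett's test.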

Data set [2] has as its target T1, Sphingosine 1-phosphate receptor 1 (Homo sapiens, UniProt P21453). Put plainly: Agonist activity at human S1P1 expressed in U2OS cells coexpressing eGFP assessed as receptor internalization after 1 hr by microscopic analysis relative to 1-(4-(6-benzylbenzofuran-2-yl)-3-fluorobenzyl)azetidine-3-carboxylic acid. Format: functional, cell-based. In outline:
(§3)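 Human S1P1–eGFP fusion protein expressed in U2OS cells; agonism read as receptor internalization; EC50 derived, efficacy expressed relative to 1-(4-(6-benzylbenzofuran-2-yl)-3-fluorobenzyl)azetidine-3-carboxylic acid at 1.0 μM.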

A short description of data set [3]: Solubility of the compound in simulated intestinal fluid. Format: physicochemical.
A short description of data set [4]: Solubility of the compound in 0.01 M aqueous HCl. Format: physicochemical.
Data set [5] is described as follows: Solubility of the compound in phosphate buffer saline at pH 7.4. In kind it is physicochemical. The note with it: phosphate buffered saline.
Data set [6] can be described thus: Apparent permeability across pig LLC-PK1 cells. In kind it is ADME, cell-based, Sus scrofa. In outline:
(§4)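 Permeability across porcine proximal tubule LLC-PK1 cell monolayers; apparent permeability (Papp) and efflux ratio determined.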

The test system of another data set is Rattus norvegicus. Put plainly: Immunosuppressive activity in Lewis rat assessed as change in peripheral lymphocyte count at 1 mg/kg, po after 24 hrs relative to vehicle treated control. In kind it is functional. In short, it runs like this: as §2
In data set [7] the target is T1, Sphingosine 1-phosphate receptor 1. Put plainly: Agonist activity at human S1P1 expressed in U2OS cells coexpressing eGFP assessed as receptor internalization after 1 hr by microscopic analysis. In kind it is functional, cell-based. In short, it runs like this: as §3
Data set [8] is described as follows: Intrinsic clearance in rat liver microsomes after 30 mins. The note with it: read-out: CLH. Format: ADME, Microsome. In general terms: Liver microsomes are vesicles of endoplasmic reticulum, rich in cytochrome P450 enzymes.
Data set [9] can be described thus: Efflux ratio of apparent permeability across pig LLC-PK1 cells. Format: ADME, cell-based, Sus scrofa. In short, it runs like this:
as §4

Data set [10] addresses Sphingosine 1-phosphate receptor 3 (Homo sapiens, UniProt Q99500). The data set is described as follows: Agonist activity at human S1P3 expressed in CHO-K1 cells coexpressing Gq/i5 assessed as intracellular calcium release by fluorimetry. Format: functional, cell-based. In outline: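 CHO-K1 cells expressing the human S1P receptor subtype plus chimeric Gq/i5; Ca2+ mobilization measured; efficacy relative to S1P at 0.20 μM; compounds not reaching >10% of control activity reported as > highest concentration tested.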
A general note: A change in cytosolic calcium serves as a functional read-out for many receptors and channels.

The test system of a further data set is Plasma. The description is as §1. In kind it is ADME, organism-based. The arrangement: dose 1 mg/kg, route oral. The note with it: in vivo, 24 h, BLD = below limit of detection. In outline: as §2

pEC50: −log10 of the molar value. In brackets after ≈: the same amount, converted by molar mass. Where only a bound is given, the exact number is not on record here.

Results on 9 molecules are retold here after ChEMBL document CHEMBL2016555, “4-Methoxy-N-[2-(trifluoromethyl)biphenyl-4-ylcarbamoyl]nicotinamide: A Potent and Selective Agonist of S1P1” (ACS Med Chem Lett, 2011).

T1 sequence (P21453 whole entry, the tested form may be a part): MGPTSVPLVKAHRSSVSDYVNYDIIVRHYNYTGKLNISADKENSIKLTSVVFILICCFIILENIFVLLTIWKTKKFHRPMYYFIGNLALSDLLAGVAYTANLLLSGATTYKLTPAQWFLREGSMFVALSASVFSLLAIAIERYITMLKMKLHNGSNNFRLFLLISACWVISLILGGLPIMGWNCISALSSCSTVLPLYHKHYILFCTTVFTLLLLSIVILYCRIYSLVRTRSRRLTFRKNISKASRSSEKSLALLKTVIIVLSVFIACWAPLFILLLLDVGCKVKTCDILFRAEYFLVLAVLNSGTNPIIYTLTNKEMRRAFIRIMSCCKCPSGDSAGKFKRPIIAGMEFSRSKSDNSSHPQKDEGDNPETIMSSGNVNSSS
Sphingosine 1-phosphate receptor 3, sequence (Q99500 whole entry): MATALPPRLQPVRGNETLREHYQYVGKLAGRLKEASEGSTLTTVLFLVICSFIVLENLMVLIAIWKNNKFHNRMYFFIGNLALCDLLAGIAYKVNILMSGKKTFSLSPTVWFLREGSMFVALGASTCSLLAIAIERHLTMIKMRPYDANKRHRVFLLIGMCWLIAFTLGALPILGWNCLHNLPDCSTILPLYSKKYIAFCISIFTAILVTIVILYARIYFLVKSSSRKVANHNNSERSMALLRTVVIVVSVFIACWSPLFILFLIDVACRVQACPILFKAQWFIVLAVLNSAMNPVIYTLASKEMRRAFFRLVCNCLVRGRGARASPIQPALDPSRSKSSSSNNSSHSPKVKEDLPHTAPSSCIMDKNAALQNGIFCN

By solubility is commonly meant the dissolved amount per volume that the medium holds. The term Papp denotes a coefficient for how fast a substance crosses the barrier. As usually defined, the pEC50 is −log10 of the EC50, conventionally taken in molar units. Regarding `COc1ccccc1C(=O)NC(=O)Nc1ccc(OCC(F)(F)F)c(C(F)(F)F)c1`, in data set [1], the concentration at 24 h is 1 ng/mL. Further, the Efficacy in [2] stood at 83%. In addition, the solubility in [3] was 2.2 µg/mL (≈ 5.04 µM); in data set [4], less than 1 µg/mL; in data set [5] it was less than 1 µg/mL. Also, the apparent permeability coefficient (Papp) in data set [6] is less than 1 ×10⁻⁶ cm/s. Also, the Activity with Rattus norvegicus is recorded as 4%. Further, the pEC50 in data set [7] is 8.17. Also, the microsomal CLint in data set [8] amounted to 25 µL/min/mg.

Broadly, the efflux ratio is a quotient of directional permeabilities that is used to spot active efflux. In [1], `COc1ccccc1C(=O)NC(=O)Nc1ccc(-c2ccccc2)c(C(C)C)c1` displayed a concentration at 24 h of 7 ng/mL. Further, the efflux ratio in data set [9] came to 1. In addition, in data set [2], the Efficacy was 120%. In addition, the solubility in data set [3] was 24 µg/mL (≈ 61.8 µM); in [4], less than 1 µg/mL; in data set [5], less than 1 µg/mL. Further, the Papp in data set [6] was found to be 1.2 ×10⁻⁶ cm/s. The Activity in the data set with Rattus norvegicus came to 3%. In addition, the pEC50 in [7] was 8.27. In addition, the microsomal CLint in [8] was less than 14 µL/min/mg.

Regarding `COc1ccccc1C(=O)NC(=O)Nc1ccc(N2CCCCC2)c(Cl)c1`, the Efficacy in [2] is 120%. The solubility in [3] was 8.5 µg/mL (≈ 21.9 µM); in data set [4], 3.6 µg/mL (≈ 9.28 µM); in [5], less than 1 µg/mL. The Papp in [6] was less than 1 ×10⁻⁶ cm/s. For the same molecule, the pEC50 in data set [7] is 6.64. In [8], the microsomal CLint was determined as 36 µL/min/mg.

For the molecule `COc1ccccc1C(=O)NC(=S)Nc1ccc(N2CCCCC2)c(Cl)c1`, the pEC50 in [10] was less than 4.60; in [7] it was 6.37. Further, the efflux ratio in [9] is 1. Further, the Efficacy in data set [2] was determined as 87%. For the same molecule, the solubility in [3] is 27 µg/mL (≈ 66.8 µM); in [4], less than 1 µg/mL; in [5] it was less than 1 µg/mL. Besides, the Papp in data set [6] was 1.8 ×10⁻⁶ cm/s. Further, the microsomal CLint in data set [8] was 29 µL/min/mg.

In data set [1], `COc1ccccc1C(=O)NC(=O)Nc1ccc(-c2ccccn2)c(C(F)(F)F)c1` yielded a concentration at 24 h of 13 ng/mL. Besides, in data set [9], the efflux ratio was 1.1. Further, the Efficacy in [2] is 110%. In addition, the solubility in data set [3] is 8.5 µg/mL (≈ 20.5 µM); in [4] it was 28 µg/mL (≈ 67.4 µM); in data set [5], 19 µg/mL (≈ 45.7 µM). Moreover, the Papp in data set [6] was determined as 7.4 ×10⁻⁶ cm/s. For the same molecule, the Activity in the data set with Rattus norvegicus was -14%. Further, the pEC50 in data set [7] was 7.89. In data set [8], the microsomal CLint came to 15 µL/min/mg.

In turn, `COc1ccccc1C(=O)NC(=O)Nc1ccc(-c2nccs2)c(C(F)(F)F)c1` registered a concentration at 24 h in data set [1] of 1 ng/mL. Further, the efflux ratio in data set [9] was found to be 1.4. The Efficacy in data set [2] was 130%. Also, the solubility is 12 µg/mL (≈ 28.5 µM) in data set [3], 1.1 µg/mL (≈ 2.61 µM) in data set [4] and less than 1 µg/mL in data set [5]. Moreover, the Papp in data set [6] turned out to be 12 ×10⁻⁶ cm/s. Further, the Activity in the data set with Rattus norvegicus is on record as -18%. In addition, the pEC50 in [7] was 7.42. Also, the microsomal CLint in [8] amounted to 33 µL/min/mg.

On to `COc1ccccc1C(=O)NC(=O)Nc1ccc(N2CCCCC2)c(C(F)(F)F)c1`, for which, in [2], the Efficacy came out at 120%. In addition, the solubility was 4.1 µg/mL (≈ 9.73 µM) in [3], 3 µg/mL (≈ 7.12 µM) in [4] and less than 1 µg/mL in data set [5]. In addition, in data set [6], the Papp is less than 1 ×10⁻⁶ cm/s. The negative-log EC50 (pEC50) in data set [7] was 7.89. The microsomal CLint in data set [8] was determined as 26 µL/min/mg.

With `COc1ccccc1C(=O)NC(=O)Nc1ccc(-c2ccccc2)c(C(F)(F)F)c1`, the concentration at 24 h in data set [1] was 4.9 ng/mL. Further, the Efficacy in data set [2] worked out at 110%. Besides, the solubility in data set [3] was 23 µg/mL (≈ 55.5 µM); in data set [4] it was less than 1 µg/mL; in [5], less than 1 µg/mL. Further, in [6], the Papp was less than 1 ×10⁻⁶ cm/s. The Activity with Rattus norvegicus is listed as -20%. Moreover, the negative-log EC50 (pEC50) in data set [7] is 7.17. Besides, the microsomal CLint in [8] was 15 µL/min/mg.

As for `COc1ccccc1C(=O)NC(=O)Nc1ccc(C(C)C)c(C(F)(F)F)c1`, the Cp entry in the data set with Plasma is recorded as “BLD”. Moreover, the efflux ratio in [9] came out at 1. In addition, in data set [2], the Efficacy was determined as 110%. Besides, the solubility in [3] was 6.9 µg/mL (≈ 18.1 µM); in [4] it was less than 1 µg/mL; in data set [5] it was less than 1 µg/mL. For the same molecule, the Papp in data set [6] worked out at 2.1 ×10⁻⁶ cm/s. In addition, the Activity in the data set with Rattus norvegicus is listed as -16%. The pEC50 in data set [7] was 7.85. Besides, the microsomal CLint in data set [8] is less than 14 µL/min/mg.
